In ChEMBL document CHEMBL1132221, “Isoxazolo-[3,4-d]-pyridazin-7-(6H)-one as a potential substrate for new aldose reductase inhibitors” (J Med Chem, 1999):
Each block holds one compound with its values, some of them ahead of it.

Assays:
[1] = molecular target: T1, Aldo-keto reductase family 1 member B1 (Bos taurus, UniProt P16116); assay: In vitro inhibitory activity against Aldose reductase 2 obtained from calf lenses
[2] = molecular target: Aldo-keto reductase family 1 member B1 (Bos taurus) (UniProt P16116); assay: In vitro inhibitory activity against Aldose reductase 2 obtained from calf lenses at a concentration of 190 uM
Outline: (§1)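 Calf lens ALR2 purified by DE52, Orange Matrex affinity and Sephadex G75 chromatography. Inhibitor in DMSO (1% final) added to a 37 °C reaction with 4.7 mM D,L-glyceraldehyde and 0.11 mM NADPH in 0.25 M sodium phosphate pH 6.8 containing 0.38 M ammonium sulfate. Activity followed as absorbance change at 340 nm, corrected with a blank lacking substrate.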

[3] = molecular target: T1, Aldo-keto reductase family 1 member B1; assay: In vitro inhibitory activity against aldose reductase (ALR2) obtained from calf lenses
Outline: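 ALR2 purified from calf lens: homogenate in pH 7 phosphate buffer with 5 mM DTT, then DE52 ion exchange, Orange Matrex affinity and Sephadex G75. Assay at 37 °C, 4.7 mM D,L-glyceraldehyde, 0.11 mM NADPH, 0.25 M sodium phosphate pH 6.8 with 0.38 M ammonium sulfate, 1% DMSO. NADPH oxidation read at 340 nm against a substrate-free blank.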

[4] = molecular target: Aldo-keto reductase family 1 member B1 (Bos taurus) (UniProt P16116); assay: In vitro inhibitory activity against Aldose reductase 2 obtained from calf lenses at a concentration of 82 uM; outline: as §1
[5] = molecular target: Aldo-keto reductase family 1 member B1 (Bos taurus) (UniProt P16116); assay: In vitro inhibitory activity against Aldose reductase 2 obtained from calf lenses at a concentration of 16 uM; outline: as §1
[6] = molecular target: Aldo-keto reductase family 1 member B1 (Bos taurus) (UniProt P16116); assay: In vitro inhibitory activity against Aldose reductase 2 obtained from calf lenses at a concentration of 142 uM; outline: as §1
[7] = molecular target: Aldo-keto reductase family 1 member B1 (Bos taurus) (UniProt P16116); assay: In vitro inhibitory activity against Aldose reductase 2 obtained from calf lenses at a concentration of 94 uM; outline: as §1

Compound: Cc1nn(CCC(=O)O)c(=O)c2noc(C)c12
inhibition [2]: 28%

Compound: CC(=O)c1c(-c2ccccc2)nn(CC(=O)O)c(=O)c1NCCc1ccccc1
IC50 [1]: 93.9 µM

Compound: Cc1onc2c(=O)n(C/C=C/C(=O)O)nc(-c3ccccc3)c12
IC50 [3]: 107 µM

Compound: CC(=O)c1c(-c2ccccc2)nn(CC(=O)O)c(=O)c1N
IC50 [3]: 154 µM

Compound: Nc1cc(-c2ccccc2)nn(CC(=O)O)c1=O
inhibition [4]: 36%

Compound: CC(=O)c1c(-c2ccccc2)nn(CC(=O)O)c(=O)c1Nc1ccccc1
inhibition [5]: 12%

Compound: CC(=O)c1c(-c2ccccc2)nn(CCC(=O)O)c(=O)c1N
inhibition [6]: 27%

Compound: CC(=O)c1c(-c2ccccc2)nn(CC(=O)O)c(=O)c1NCc1ccc(Cl)cc1
IC50 [1]: 36.5 µM

Compound: CC(=O)c1c(-c2ccccc2)nn(CC(=O)O)c(=O)c1Nc1ccc(Br)cc1
IC50 [1]: 133 µM

Compound: O=C(O)Cn1nc(-c2ccccc2)cc(NCCc2ccccn2)c1=O
IC50 [1]: 157 µM

Compound: Cc1nn(CC(=O)O)c(=O)c2noc(C)c12
IC50 [1]: 42 µM

Compound: Cc1onc2c(=O)n(C(C)C(=O)O)nc(-c3ccccc3)c12 (configuration not stated)
IC50 [1]: 76.8 µM

Compound: Cc1nn(CCCC(=O)O)c(=O)c2noc(C)c12
IC50 [1]: 65.1 µM

Compound: O=C(O)Cn1nc(-c2ccccc2)cc(NCCc2ccccc2)c1=O
IC50 [1]: 68.5 µM

Compound: CCC(C(=O)O)n1nc(-c2ccccc2)c2c(C)onc2c1=O (configuration not stated)
IC50 [1]: 75 µM

Compound: CC(=O)c1c(C)nn(CC(=O)O)c(=O)c1N
IC50 [3]: 210 µM

Compound: Cc1c(-c2nc3cc(C(F)(F)F)ccc3s2)nc2c(O)n(CC(=O)O)nc(-c3ccccc3)c1-2
IC50 [1]: 97.9 µM

Compound: CC(=O)c1c(-c2ccccc2)nn(CC(=O)O)c(=O)c1Nc1ccc(Cl)cc1
inhibition [7]: 27%

Compound: O=C(O)Cn1nc(-c2ccccc2)cc(NCc2ccccc2)c1=O
IC50 [1]: 48.8 µM

Compound: CC(=O)c1c(-c2ccccc2)nn(CCCC(=O)O)c(=O)c1N
IC50 [1]: 37 µM

Compound: CCCC(C(=O)O)n1nc(-c2ccccc2)c2c(C)onc2c1=O (configuration not stated)
IC50 [1]: 114 µM

Compound: Cc1onc2c(=O)n(CCC(=O)O)nc(-c3ccccc3)c12
IC50 [1]: 65.2 µM

Other lines, results leading:

IC50 [1]: 10.4 µM
Compound: Cc1onc2c(=O)n(CCCC(=O)O)nc(-c3ccc(Cl)cc3)c12

IC50 [1]: 28.4 µM
Compound: Cc1onc2c(=O)n(CCCCC(=O)O)nc(-c3ccccc3)c12

IC50 [1]: 34.8 µM
Compound: Cc1onc2c(=O)n(CCC(=O)O)nc(-c3ccc(Cl)cc3)c12

IC50 [1]: 4.76 µM
Compound: Cc1onc2c(=O)n(CC(=O)O)nc(-c3ccc([N+](=O)[O-])cc3)c12

IC50 [1]: 3.72 µM
Compound: Cc1onc2c(=O)n(CC(=O)O)nc(-c3ccc(Cl)cc3)c12

IC50 [1]: 20.2 µM
Compound: Cc1onc2c(=O)n(CCCC(=O)O)nc(-c3ccccc3)c12

IC50 [1]: 4.46 µM
Compound: C[c-]1[o+]nc2c(=O)n(CC(=O)O)nc(-c3cccc([N+](=O)[O-])c3)c21

IC50 [1]: 6.06 µM
Compound: Cc1onc2c(=O)n(CC(=O)O)nc(-c3ccccc3[N+](=O)[O-])c12

IC50 [1]: 12.7 µM
Compound: Cc1onc2c(=O)n(CC(=O)O)nc(-c3ccccc3)c12

IC50 [1]: 27.6 µM
Compound: CC(=O)c1c(-c2ccccc2)nn(CC(=O)O)c(=O)c1NCc1ccccc1
